Measurements taken from ChEMBL document CHEMBL4138177, “Design and synthesis of short amphiphilic cationic peptidomimetics based on biphenyl backbone as antibacterial agents” (Eur J Med Chem, 2018).
Values after ≈ are worked out from the molar mass of the structure shown. Active and inactive are the calls of the source. The calls are words filed in the database; no cut-off is given here.

Columns and labels:
Staphylococcus aureus [1] = test: Antibiofilm activity against drug-resistant pre-formed Staphylococcus aureus biofilms assessed as inhibition of biomass formation at 4 times MIC; type: functional
Staphylococcus aureus [2] = test: Antibiofilm activity against Staphylococcus aureus SA38 assessed as inhibition of biofilm formation at 250 uM after 24 hrs by crystal violet staining based assay relative to control; type: functional; settings: SA38, 24 h
In short: (§1)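 Overnight culture diluted 1:20 in LB and grown overnight at 37 °C, 150 rpm, in 96-well plates. Compounds added at 250 µM from DMSO stock; controls received equal DMSO. Incubated overnight at 37 °C, 150 rpm. Biofilm on polystyrene quantified by crystal violet staining. Triplicate, three independent experiments.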

Pseudomonas aeruginosa = test: Antimicrobial activity against Pseudomonas aeruginosa PAO1 after 18 to 24 hrs by spectrophotometry based broth micro dilution assay; type: functional; settings: read-out: MIC100
In short: (§2)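 CLSI broth microdilution. Mid-log cells grown in MHB at 37 °C, shaken 120 rpm, washed three times in PBS pH 7.4, diluted in fresh MHB to a final 1–2 × 10⁵ cfu/mL. Two-fold serial dilutions from 250 down to 3.9 µM. Incubated 18–24 h at 37 °C, 120 rpm. A600 read; MIC taken as the lowest concentration giving 100% growth inhibition. Triplicate, three independent experiments.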

Escherichia coli [3] = test: Antibiofilm activity against Escherichia coli K-12 assessed as inhibition of biofilm formation at 250 uM after 24 hrs by crystal violet staining based assay relative to control; type: functional; settings: K-12, 24 h; in short: as §1
Escherichia coli [4] = test: Antimicrobial activity against Escherichia coli K-12 after 18 to 24 hrs by spectrophotometry based broth micro dilution assay; type: functional; settings: read-out: MIC100; in short: as §2
Staphylococcus aureus [5] = test: Antimicrobial activity against Staphylococcus aureus SA38 after 18 to 24 hrs by spectrophotometry based broth micro dilution assay; type: functional; settings: read-out: MIC100; in short: as §2
MRC5 [6] = test: Cytotoxicity against human MRC5 cells after 72 hrs by Alamar blue staining-based spectrophotometric analysis; type: cell-based; settings: for IC50: Homo sapiens, MRC5, 72 h; for Activity: human, mrc5, 72 h
In short: (§3)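 MRC-5 lung fibroblasts grown in MEM with 10% FCS, 37 °C, 5% CO₂. Seeded at 2 × 10⁴ cells/well to confluence, then treated 24 h later for 72 h. Medium replaced with 10% Alamar blue for 6 h and absorbance read. Viability expressed as % of untreated cells and IC50 derived. Triplicate, three independent experiments.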

MRC5 [7] = test: Cytotoxicity against human MRC5 cells up to 350 uM after 72 hrs by Alamar blue staining-based spectrophotometric analysis; type: cell-based; settings: mrc5, 72 h; in short: as §3
Lipid bilayer [8] = test: Binding affinity to zwitterionic tethered bilayer lipid membranes assessed as increase in membrane capacitance changes at 10 uM by electrochemical impedance spectroscopic analysis
In short: (§4)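 Tethered bilayer membranes formed from a mobile phase of 70% diphytanyl-glycero-phosphatidylcholine and 30% diphytanyl-diglyceride ether (3 mM in ethanol), associated for 2 min, then washed with PBS to give zwitterionic membranes. A variant mobile phase gave negatively charged membranes. Conduction and capacitance measured by AC impedance spectroscopy with Lev-Mar fitting. Triplicate.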

Lipid bilayer [9] = test: Binding affinity to negatively charged tethered bilayer lipid membranes assessed as increase in membrane capacitance changes at 10 uM by electrochemical impedance spectroscopic analysis; in short: as §4
Lipid bilayer [10] = test: Binding affinity to negatively charged tethered bilayer lipid membranes assessed as increase in membrane capacitance changes at 0.1 to 100 uM by electrochemical impedance spectroscopic analysis; in short: as §4
Lipid bilayer [11] = test: Binding affinity to zwitterionic tethered bilayer lipid membranes assessed as increase in membrane conduction response by electrochemical impedance spectroscopic analysis; in short: as §4
Staphylococcus aureus [12] = test: Induction of cytoplasmic membrane disruption in Staphylococcus aureus SA38 at 31.2 uM measured within 3 mins by diSC3-5 dye-based luminescence spectrophotometric analysis; type: functional, organism-based
Lipid bilayer [13] = test: Binding affinity to negatively charged tethered bilayer lipid membranes assessed as increase in membrane conduction response at 0.1 to 100 uM by electrochemical impedance spectroscopic analysis; in short: as §4
Lipid bilayer [14] = test: Binding affinity to zwitterionic tethered bilayer lipid membranes assessed as increase in membrane capacitance changes at 0.1 to 100 uM by electrochemical impedance spectroscopic analysis; in short: as §4
Escherichia coli [15] = test: Induction of cytoplasmic membrane disruption in Escherichia coli K-12 at 3.9 to 31.2 uM by diSC3-5 dye-based luminescence spectrophotometric analysis; type: functional, organism-based
Staphylococcus aureus [16] = test: Induction of cytoplasmic membrane disruption in Staphylococcus aureus SA38 at 7.8 to 62.5 uM measured within 3 mins by diSC3-5 dye-based luminescence spectrophotometric analysis; type: functional, organism-based

Structure (SMILES): CC[C@H](C)[C@H](NC(=O)[C@H](CCCCN)NC(=O)[C@H](CCC(=O)O)NC(=O)[C@H](CCCCN)NC(=O)[C@H](CO)NC(=O)[C@H](CCCCN)NC(=O)[C@H](CCCNC(=N)N)NC(=O)[C@H](Cc1ccccc1)NC(=O)[C@H](Cc1ccccc1)NC(=O)[C@H](CC(=O)O)NC(=O)CNC(=O)[C@H](CC(C)C)NC(=O)[C@@H](N)CC(C)C)C(=O)NCC(=O)N[C@@H](CCCCN)C(=O)N[C@@H](CCC(=O)O)C(=O)N[C@@H](Cc1ccccc1)C(=O)N[C@@H](CCCCN)C(=O)N[C@@H](CCCNC(=N)N)C(=O)N[C@H](C(=O)N[C@H](C(=O)N[C@@H](CCC(N)=O)C(=O)N[C@@H](CCCNC(=N)N)C(=O)N[C@H](C(=O)N[C@@H](CCCCN)C(=O)N[C@@H](CC(=O)O)C(=O)N[C@@H](Cc1ccccc1)C(=O)N[C@@H](CC(C)C)C(=O)N[C@@H](CCCNC(=N)N)C(=O)N[C@@H](CC(N)=O)C(=O)N[C@@H](CC(C)C)C(=O)N[C@H](C(=O)N1CCC[C@H]1C(=O)N[C@@H](CCCNC(=N)N)C(=O)N[C@H](C(=O)N[C@@H](CCC(=O)O)C(=O)N[C@@H](CO)C(=O)O)[C@@H](C)O)C(C)C)[C@@H](C)CC)C(C)C)[C@@H](C)CC [CATHELICIDIN]
- inhibition (INH) (Staphylococcus aureus [1]): 40%

Structure (SMILES): N=C(N)NCCNC(=O)c1cccc(-c2cccc(NC(=O)[C@@H](N)Cc3c[nH]c4ccccc34)c2)c1
- inhibition at 250 µM (Staphylococcus aureus [2]): 41%
- MIC (Pseudomonas aeruginosa): > 250 µM
- inhibition at 250 µM (Escherichia coli [3]): 39%
- MIC (Escherichia coli [4]): > 125 µM
- MIC (Staphylococcus aureus [5]): 62.5 µM (≈ 30.2 µg/mL)
- IC50 (MRC5 [6]): > 300 µM
- Activity (MRC5 [6]): Dose-dependent effect
- Activity (MRC5 [7]): Non-Toxic

Structure (SMILES): N=C(N)NCCNC(=O)c1cccc(-c2cccc(N)c2)c1
- Activity (Lipid bilayer [8]): inactive
- MIC (Pseudomonas aeruginosa): > 250 µM
- MIC (Escherichia coli [4]): > 125 µM
- MIC (Staphylococcus aureus [5]): 62.5 µM (≈ 18.6 µg/mL)
- Activity (Lipid bilayer [9]): inactive

Structure (SMILES): NCCNC(=O)c1cccc(-c2cccc(NC(=O)[C@@H](N)Cc3c[nH]c4ccccc34)c2)c1
- MIC (Pseudomonas aeruginosa): > 250 µM
- MIC (Escherichia coli [4]): > 125 µM
- MIC (Staphylococcus aureus [5]): 125 µM (≈ 55.2 µg/mL)

Structure (SMILES): NCCCC[C@H](NC(=O)c1cccc(-c2cccc(NC(=O)[C@H](Cc3c[nH]c4ccccc34)NC(=O)[C@@H](N)Cc3ccccc3)c2)c1)C(=O)NCCN
- Activity (Lipid bilayer [10]): Dose-dependent effect
- Activity (Lipid bilayer [11]): Dose-dependent effect
- inhibition at 250 µM (Staphylococcus aureus [2]): 30%
- Activity (Lipid bilayer [8]): Active
- MIC (Pseudomonas aeruginosa): 250 µM (≈ 179 µg/mL)
- inhibition at 250 µM (Escherichia coli [3]): 8%
- Activity (Staphylococcus aureus [12]): Active
- Activity (Lipid bilayer [13]): inactive
- MIC (Escherichia coli [4]): 31.2 µM (≈ 22.4 µg/mL)
- Activity (Lipid bilayer [14]): Dose-dependent effect
- MIC (Staphylococcus aureus [5]): 31.2 µM (≈ 22.4 µg/mL)
- Activity (Lipid bilayer [9]): Active
- IC50 (MRC5 [6]): > 300 µM
- Activity (MRC5 [6]): Dose-dependent effect
- Activity (MRC5 [7]): Non-Toxic

Structure (SMILES): COC(=O)[C@H](CCCNC(=N)N)NC(=O)c1cccc(-c2cccc(NC(=O)[C@H](Cc3c[nH]c4ccccc34)NC(=O)[C@@H](N)Cc3ccccc3)c2)c1
- Activity (Lipid bilayer [10]): Dose-dependent effect
- Activity (Lipid bilayer [11]): Dose-dependent effect
- Activity (Lipid bilayer [8]): Active
- MIC (Pseudomonas aeruginosa): 250 µM (≈ 179 µg/mL)
- Activity (Lipid bilayer [13]): inactive
- MIC (Escherichia coli [4]): 125 µM (≈ 89.6 µg/mL)
- Activity (Lipid bilayer [14]): inactive
- MIC (Staphylococcus aureus [5]): 31.2 µM (≈ 22.4 µg/mL)
- Activity (Lipid bilayer [9]): Active
- IC50 (MRC5 [6]): > 300 µM
- Activity (MRC5 [6]): Dose-dependent effect
- Activity (MRC5 [7]): Non-Toxic

Structure (SMILES): COC(=O)[C@H](CCCNC(=N)N)NC(=O)c1cccc(-c2cccc(NC(=O)[C@@H](N)Cc3c[nH]c4ccccc34)c2)c1
- MIC (Pseudomonas aeruginosa): > 250 µM
- MIC (Escherichia coli [4]): > 125 µM
- MIC (Staphylococcus aureus [5]): 62.5 µM (≈ 35.6 µg/mL)
- IC50 (MRC5 [6]): > 300 µM
- Activity (MRC5 [6]): Dose-dependent effect
- Activity (MRC5 [7]): Non-Toxic

Structure (SMILES): N=C(N)NCCNC(=O)c1cccc(-c2cccc(NC(=O)[C@H](Cc3c[nH]c4ccccc34)NC(=O)[C@@H](N)Cc3ccccc3)c2)c1
- Activity (Lipid bilayer [10]): Dose-dependent effect
- Activity (Lipid bilayer [11]): Dose-dependent effect
- Activity (Lipid bilayer [8]): Active
- MIC (Pseudomonas aeruginosa): 250 µM (≈ 158 µg/mL)
- Activity (Lipid bilayer [13]): inactive
- MIC (Escherichia coli [4]): 31.2 µM (≈ 19.7 µg/mL)
- Activity (Lipid bilayer [14]): Dose-dependent effect
- MIC (Staphylococcus aureus [5]): 15.6 µM (≈ 9.84 µg/mL)
- Activity (Lipid bilayer [9]): Active
- IC50 (MRC5 [6]): > 300 µM
- Activity (MRC5 [6]): Dose-dependent effect
- Activity (MRC5 [7]): Non-Toxic

Structure (SMILES): N=C(N)NCCNC(=O)[C@H](CCCCN)NC(=O)c1cccc(-c2cccc(NC(=O)[C@H](Cc3c[nH]c4ccccc34)NC(=O)[C@@H](N)Cc3ccccc3)c2)c1
- Activity (Staphylococcus aureus [12]): Active
- MIC (Escherichia coli [4]): 15.6 µM (≈ 11.8 µg/mL)
- MIC (Staphylococcus aureus [5]): 31.2 µM (≈ 23.7 µg/mL)
- IC50 (MRC5 [6]): > 300 µM
- Activity (MRC5 [6]): Dose-dependent effect
- Activity (MRC5 [7]): Non-Toxic

Structure (SMILES): NCCNC(=O)c1cccc(-c2cccc(NC(=O)[C@H](Cc3c[nH]c4ccccc34)NC(=O)[C@@H](N)Cc3ccccc3)c2)c1
- MIC (Pseudomonas aeruginosa): 250 µM (≈ 147 µg/mL)
- MIC (Escherichia coli [4]): > 125 µM
- MIC (Staphylococcus aureus [5]): 62.5 µM (≈ 36.8 µg/mL)

Structure (SMILES): COC(=O)[C@H](CCCCN)NC(=O)c1cccc(-c2cccc(NC(=O)[C@H](Cc3c[nH]c4ccccc34)NC(=O)[C@@H](N)Cc3ccccc3)c2)c1
- Activity (Lipid bilayer [10]): Dose-dependent effect
- Activity (Lipid bilayer [11]): Dose-dependent effect
- Activity (Lipid bilayer [8]): Active
- MIC (Pseudomonas aeruginosa): 250 µM (≈ 172 µg/mL)
- Activity (Lipid bilayer [13]): inactive
- MIC (Escherichia coli [4]): 125 µM (≈ 86.1 µg/mL)
- Activity (Lipid bilayer [14]): Dose-dependent effect
- MIC (Staphylococcus aureus [5]): 31.2 µM (≈ 21.5 µg/mL)
- Activity (Lipid bilayer [9]): Active
- IC50 (MRC5 [6]): > 300 µM
- Activity (MRC5 [6]): Dose-dependent effect
- Activity (MRC5 [7]): Non-Toxic

Structure (SMILES): N=C(N)NCCC[C@H](NC(=O)c1cccc(-c2cccc(NC(=O)[C@H](Cc3c[nH]c4ccccc34)NC(=O)[C@@H](N)Cc3ccccc3)c2)c1)C(=O)NCCNC(=N)N
- Activity (Escherichia coli [15]): Active
- MIC (Escherichia coli [4]): 7.8 µM (≈ 6.14 µg/mL)
- MIC (Staphylococcus aureus [5]): 15.6 µM (≈ 12.3 µg/mL)
- Activity (Staphylococcus aureus [16]): Active
- IC50 (MRC5 [6]): > 300 µM
- Activity (MRC5 [6]): Dose-dependent effect
- Activity (MRC5 [7]): Non-Toxic

Structure (SMILES): N=C(N)NCCNC(=O)[C@H](Cc1c[nH]c2ccccc12)NC(=O)[C@@H](N)Cc1ccccc1
- MIC (Escherichia coli [4]): > 125 µM
- MIC (Staphylococcus aureus [5]): > 250 µM

Structure (SMILES): COC(=O)[C@H](CCCCN)NC(=O)c1cccc(-c2cccc(NC(=O)[C@@H](N)Cc3c[nH]c4ccccc34)c2)c1
- MIC (Pseudomonas aeruginosa): > 250 µM
- MIC (Escherichia coli [4]): > 125 µM
- MIC (Staphylococcus aureus [5]): 31.2 µM (≈ 16.9 µg/mL)

Structure (SMILES): NCCCC[C@H](NC(=O)c1cccc(-c2cccc(NC(=O)[C@@H](N)Cc3c[nH]c4ccccc34)c2)c1)C(=O)NCCN
- MIC (Pseudomonas aeruginosa): > 250 µM
- MIC (Escherichia coli [4]): > 125 µM
- MIC (Staphylococcus aureus [5]): 31.2 µM (≈ 17.8 µg/mL)
